The source made the active and inactive calls. The rule behind the calls is not given here.
Tests used:
D(4) dopamine receptor = molecular target: T1, D(4) dopamine receptor (Homo sapiens, UniProt P21917); test: Displacement of [3H]spiperone from human D4.4 receptor expressed in CHO cells; assay type: cell-based
T1 sequence (P21917 whole entry): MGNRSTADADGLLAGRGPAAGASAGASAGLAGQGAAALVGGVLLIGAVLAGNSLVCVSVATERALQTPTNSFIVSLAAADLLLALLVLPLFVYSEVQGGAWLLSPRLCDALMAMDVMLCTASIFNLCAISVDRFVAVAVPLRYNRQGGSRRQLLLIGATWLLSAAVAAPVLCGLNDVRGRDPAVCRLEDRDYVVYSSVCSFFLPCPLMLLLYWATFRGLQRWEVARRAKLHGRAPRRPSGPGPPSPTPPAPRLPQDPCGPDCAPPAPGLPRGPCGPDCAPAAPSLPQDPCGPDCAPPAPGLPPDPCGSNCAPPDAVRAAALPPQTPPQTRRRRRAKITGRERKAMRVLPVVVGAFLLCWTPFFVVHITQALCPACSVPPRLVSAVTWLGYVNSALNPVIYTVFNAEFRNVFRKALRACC
Outline: (§1)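 Competition binding against [3H]spiperone on cloned human receptors (D2long, D2short, D3, D4.4) stably expressed in CHO cells. Ki values were taken from two to four independent experiments, each run in triplicate.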

D(2) dopamine receptor [1] = molecular target: T2, D(2) dopamine receptor (Homo sapiens, UniProt P14416); test: Displacement of [3H]spiperone from human D2short receptor expressed in CHO cells; assay type: cell-based; outline: as §1
T2 sequence (P14416 whole entry): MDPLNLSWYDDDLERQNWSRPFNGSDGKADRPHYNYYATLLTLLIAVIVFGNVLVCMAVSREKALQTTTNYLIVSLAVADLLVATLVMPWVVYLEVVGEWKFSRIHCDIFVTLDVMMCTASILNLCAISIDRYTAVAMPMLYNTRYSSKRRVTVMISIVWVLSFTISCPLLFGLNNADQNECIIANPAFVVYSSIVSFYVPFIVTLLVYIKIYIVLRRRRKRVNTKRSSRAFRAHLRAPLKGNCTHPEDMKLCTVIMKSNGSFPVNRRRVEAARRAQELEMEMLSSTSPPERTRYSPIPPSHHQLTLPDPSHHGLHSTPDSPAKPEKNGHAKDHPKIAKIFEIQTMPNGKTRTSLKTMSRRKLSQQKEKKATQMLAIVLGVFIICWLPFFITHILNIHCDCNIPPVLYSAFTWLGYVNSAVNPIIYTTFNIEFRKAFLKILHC

D(2) dopamine receptor [2] = molecular target: T2, D(2) dopamine receptor; test: Displacement of [3H]spiperone from human D2long receptor expressed in CHO cells; assay type: cell-based; outline: as §1
D(3) dopamine receptor = D(3) dopamine receptor (Homo sapiens, UniProt P35462); test: Displacement of [3H]spiperone from human D3 receptor expressed in CHO cells; assay type: cell-based; outline: as §1
Chain of D(3) dopamine receptor (P35462 whole entry): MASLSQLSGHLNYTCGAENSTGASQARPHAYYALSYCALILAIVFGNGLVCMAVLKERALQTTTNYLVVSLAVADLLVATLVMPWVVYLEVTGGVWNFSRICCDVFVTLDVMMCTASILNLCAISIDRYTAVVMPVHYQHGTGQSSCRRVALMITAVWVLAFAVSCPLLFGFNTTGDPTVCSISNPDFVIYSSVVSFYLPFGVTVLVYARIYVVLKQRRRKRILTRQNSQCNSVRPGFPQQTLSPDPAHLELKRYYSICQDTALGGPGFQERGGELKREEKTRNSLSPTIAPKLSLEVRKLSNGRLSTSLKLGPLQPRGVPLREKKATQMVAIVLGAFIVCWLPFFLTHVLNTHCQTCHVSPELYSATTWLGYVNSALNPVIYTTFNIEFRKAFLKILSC

[3] = Displacement of [3H]WAY100635 from 5-HT1A in pig cerebral cortex; assay type: tissue-based, Sus scrofa
Outline: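 Porcine cortical membranes were used with selective radioligands: [3H]WAY100635 for 5-HT1A, [3H]ketanserin for 5-HT2 and [3H]prazosin for α1. Ki values were taken from two to four independent experiments, each run in triplicate.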

D(1A) dopamine receptor = D(1A) dopamine receptor (Sus scrofa, UniProt P50130); test: Displacement of [3H]SCH23390 from D1 receptor in pig striatal membrane; assay type: cell membranes, Striatum
Chain of D(1A) dopamine receptor (P50130 whole entry): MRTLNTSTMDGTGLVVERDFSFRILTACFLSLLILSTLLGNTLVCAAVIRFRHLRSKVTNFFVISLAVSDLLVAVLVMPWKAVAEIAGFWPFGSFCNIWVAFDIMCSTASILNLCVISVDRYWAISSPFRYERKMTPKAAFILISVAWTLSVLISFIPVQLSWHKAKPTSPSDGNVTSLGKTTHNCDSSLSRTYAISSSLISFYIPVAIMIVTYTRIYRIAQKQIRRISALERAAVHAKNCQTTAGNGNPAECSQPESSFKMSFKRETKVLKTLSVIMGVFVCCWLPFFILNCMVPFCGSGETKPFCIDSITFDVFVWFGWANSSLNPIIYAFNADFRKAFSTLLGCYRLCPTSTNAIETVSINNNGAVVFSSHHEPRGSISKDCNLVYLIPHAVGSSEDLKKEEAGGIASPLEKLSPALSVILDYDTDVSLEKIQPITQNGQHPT
Outline: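 D1 binding on porcine striatal membrane preparations, displacing the D1-selective antagonist [3H]SCH23390. Ki values were taken from two to four independent experiments, each run in triplicate.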

[4] = Displacement of [3H]ketanserin from 5-HT2 in pig cerebral cortex; assay type: tissue-based, Sus scrofa
[5] = molecular target: T3, D(4) dopamine receptor (Homo sapiens) (UniProt P21917); test: Antagonist activity at human D4.4 receptor expressed in CHO10001 cells assessed as [3H]thymidine incorporation preincubated at 63 nM for 20 hrs before [3H]thymidine addition by mitogenesis assay; assay type: cell-based
T3 sequence (whole entry): T1 sequence (P21917 whole entry)

[6] = molecular target: T3, D(4) dopamine receptor (Homo sapiens); test: Partial agonist activity at human D4.4 receptor expressed in CHO10001 cells assessed as [3H]thymidine incorporation preincubated at 63 nM for 20 hrs before [3H]thymidine addition by mitogenesis assay; assay type: cell-based

SMILES | Ki (D(4) dopamine receptor) [nM] | Ki (D(2) dopamine receptor [1]) [nM] | Ki (D(2) dopamine receptor [2]) [nM] | Ki (D(3) dopamine receptor) [nM] | Ki [3] [nM] | Ki (D(1A) dopamine receptor) [nM] | Ki [4] [nM] | Activity [5] | Activity [6] [%]
COc1ccccc1N1CCN(Cc2cn(CCOCCOCCF)nn2)CC1 | 150 | 3400 | 7700 | 5100 | 870 | 30000 | 23000 | – | –
COc1ccccc1N1CCN(Cc2cn([C@@H]3O[C@H](CO)[C@@H](O)[C@H](O)[C@H]3F)nn2)CC1 | 500 | 42000 | 23000 | 17000 | 12000 | 54000 | 38000 | – | –
COc1ccccc1N1CCN(Cc2cn([C@@H]3O[C@H](CF)[C@@H](O)[C@H](O)[C@H]3O)nn2)CC1 | 340 | 51000 | 24000 | – | 18000 | 77000 | – | – | –
COc1ccccc1N1CCN(Cc2cn(-c3ccc(OCCCOC4O[C@H](CO)[C@@H](O)[C@H](O)[C@H]4F)cc3)nn2)CC1 (stereo not given in full) | 32 | 1500 | 4100 | 5700 | 650 | 16000 | 7800 | – | –
COc1ccccc1N1CCN(Cc2cn(-c3ccc(OCCOCCOCCF)cc3)nn2)CC1 | 100 | 2900 | 2700 | 200 | 560 | 43000 | 8200 | – | –
COc1ccccc1N1CCN(Cc2cn(CCOCCOCCOCCF)nn2)CC1 | 680 | 4700 | 8300 | 7600 | 770 | 60000 | 18000 | – | –

Now those with a lower Ki (D(4) dopamine receptor), led by results:

Ki (D(4) dopamine receptor) [nM] | Ki (D(2) dopamine receptor [1]) [nM] | Ki (D(2) dopamine receptor [2]) [nM] | Ki (D(3) dopamine receptor) [nM] | Ki [3] [nM] | Ki (D(1A) dopamine receptor) [nM] | Ki [4] [nM] | Activity [5] | Activity [6] [%] | SMILES
23 | 750 | 1600 | 1700 | 240 | – | 27000 | – | – | COc1ccccc1N1CCN(Cc2cn(CCOCCF)nn2)CC1
20 | 560 | 460 | 800 | 54 | 26000 | 6400 | – | – | COc1ccccc1N1CCN(Cc2cn(CCCCCCF)nn2)CC1
16 | 770 | 440 | 2900 | 480 | 3600 | 9000 | – | – | COc1ccccc1N1CCN(Cc2cn(-c3ccc(OCCCOCCF)cc3)nn2)CC1
14 | 18000 | 1600 | 17000 | 420 | 45000 | 10000 | – | 27 | COc1ccccc1N1CCN(Cc2cn(-c3ccc(OCCF)cc3)nn2)CC1
5.1 | 520 | 340 | 2800 | 420 | 38000 | – | Active | – | COc1ccccc1N1CCN(Cc2cn(-c3ccc(OCCCF)cc3)nn2)CC1

From ChEMBL document CHEMBL2440010, “Click chemistry based synthesis of dopamine D4 selective receptor ligands for the selection of potential PET tracers” (Bioorg Med Chem Lett, 2013)
